Measured values as given in ChEMBL document CHEMBL1833946, “Synthesis of β-functionalized temoporfin derivatives for an application in photodynamic therapy” (Bioorg Med Chem Lett, 2011).
Active and inactive are the calls of the source. The calls are words filed in the database; no cut-off is given here.

Assays:
[1] = test system: HT-29; experiment: Phototoxicity against human HT29 cells irradiated with 652 nm diode laser at the rate of 50 J/cm'2 at 10 uM after 24 hrs by XTT assay in presence of 10% heat-inactivated fetal calf serum; assay type: functional, cell-based
Method in brief: (§1)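 HT-29 cells seeded at 2 × 10⁴ cells/well. Loaded 24 h with 2 or 10 μM sensitizer (final; from 2 mM DMSO stock kept dark at 4 °C) in phenol-red-free RPMI 1640 plus 10% FCS. Irradiated at room temperature with a 652 nm diode laser, 100 mW/cm², 50 J/cm². Viability read by XTT absorbance.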

[2] = Chemical stability of the compound; assay type: physicochemical
[3] = test system: HT-29; experiment: Phototoxicity against human HT29 cells irradiated with 652 nm diode laser at the rate of 50 J/cm'2 at 2 uM after 24 hrs by XTT assay in presence of 10% heat-inactivated fetal calf serum; assay type: functional, cell-based; method in brief: as §1
[4] = test system: HT-29; experiment: Cytotoxicity against human HT29 cells under dark condition at 10 uM after 24 hrs by XTT assay in presence of 10% heat-inactivated fetal calf serum; assay type: functional, cell-based
Method in brief: (§2)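 HT-29 human colon adenocarcinoma cells seeded at 2 × 10⁴ cells/well. Incubated 24 h with 2 or 10 μM sensitizer (final, diluted from 2 mM DMSO stock) in phenol-red-free RPMI 1640 with 10% FCS. Cells kept without irradiation for dark toxicity. Viability measured by XTT absorbance.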

[5] = test system: HT-29; experiment: Cytotoxicity against human HT29 cells under dark condition at 2 uM after 24 hrs by XTT assay in presence of 10% heat-inactivated fetal calf serum; assay type: functional, cell-based; method in brief: as §2

Stability [2] | Structure (SMILES) | Activity [1] | Activity [3] | Activity [4] | Activity [5]
Stable | Oc1cccc(-c2c3nc(c(-c4cccc(O)c4)c4ccc([nH]4)c(-c4cccc(O)c4)c4nc(c(-c5cccc(O)c5)c5ccc2[nH]5)C(O)(c2cc(C(F)(F)F)cc(C(F)(F)F)c2)C4(O)c2cc(C(F)(F)F)cc(C(F)(F)F)c2)C=C3)c1 (stereo not given) | Active | inactive | inactive | inactive
Stable | Oc1cccc(-c2c3nc(c(-c4cccc(O)c4)c4ccc([nH]4)c(-c4cccc(O)c4)c4nc(c(-c5cccc(O)c5)c5ccc2[nH]5)C(O)(C(F)(F)F)C4(O)C(F)(F)F)C=C3)c1 (stereo not given) | Active | Active | inactive | inactive
Stable | CCCCCCC1(O)c2nc(c(-c3cccc(O)c3)c3ccc([nH]3)c(-c3cccc(O)c3)c3nc(c(-c4cccc(O)c4)c4ccc([nH]4)c2-c2cccc(O)c2)C=C3)C1(O)CCCCCC (stereo not given) | Active | Active | inactive | inactive
